PMC11827156 (Malaria Journal, 2025)
“Also recorded” adds a separate entry of the source. Where two headings read alike, the source gives them in different places.

Columns and labels:
P. falciparum 3D7 [1] = type: cell-based, Plasmodium falciparum
[2] = molecular target: P. falciparum PfSR25− (serpentine receptor 25 knockout strain); test: Comparative IC50 screening, 3D7 versus serpentine receptor 25 knockout strain; type: cell-based, Plasmodium falciparum; details: 72 h, 0.0019–2 µM, Student's t test
Summary of the method: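 Asynchronous 3D7 and PfSR25− cultures (37 °C, 90% N2/5% O2/5% CO2) at 0.3% parasitaemia and 2% haematocrit were exposed for 72 h to eleven final concentrations. Controls were 0.13% DMSO and chloroquine 0.2441–250 nM. Cells were stained with SYBR Green-I (1:10,000) plus MitoTracker Deep Red (50 nM) for 20 min at 37 °C and read by flow cytometry. Survival was taken relative to DMSO, in triplicate over three experiments. IC50 ± SEM came from dose–response curves.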

P. falciparum Dd2 = details: 2 µM; cited from earlier work
P. falciparum 3D7 [3] = test: Competition of TCAMS compounds; type: cell-based, Plasmodium falciparum; details: for effect on the increase in parasitaemia promoted by melatonin: 2.5 nM compound with 100 nM melatonin; for effect on the increase in parasitaemia promoted by melatonin / effect on the increase in parasitaemia promoted by serotonin: 48 h; for effect on the increase in parasitaemia promoted by serotonin: 2.5 nM compound with 250 nM serotonin; for classification on the serotonin/melatonin pathway in the parasite: from effects in presence and absence of serotonin or melatonin
Summary of the method: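 Asynchronous P. falciparum 3D7 cultures (1% parasitaemia, 2% haematocrit) were given 2.5 nM test compound with or without 250 nM serotonin or 100 nM melatonin. Incubation was 48 h at 37 °C under mixed gas, with a DMSO solvent control. Cells were stained with SYBR Green-I (1:10,000) and MitoTracker Deep Red (50 nM) for 20 min at 37 °C, then parasitaemia was read by flow cytometry. Survival is relative to solvent; triplicate, 3 independent experiments.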

[4] = system: Plasmodium falciparum 3D7; test: Drug effects on erythrocytic cycle phases in synchronized cultures; type: cell-based
Summary of the method: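 Sorbitol-synchronized P. falciparum 3D7 at 1% parasitaemia and 2% haematocrit received test compound (150 nM), chloroquine (150 nM) or 0.1% DMSO at 0, 12 or 24 h post-synchronization. Samples were taken at 12, 24, 36 and 48 h and stained for 30 min in HEPES-buffered Hank's with 1 µM Hoechst and […] thiazole orange. Flow cytometry gated rings, trophozoites and schizonts on DNA/RNA signal. Data are mean ± SD from one triplicate experiment.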

P. falciparum 3D7 [5] = type: cell-based, Plasmodium falciparum; details: 2.5 nM compound alone, 48 h
[6] = system: knockout parasites (PfSR25−); details: cited from earlier work
HEK293 cells = test: Cytotoxicity of the compounds in HEK293 cells; type: cell-based, human; details: MTT, 72 h, 0.0019–2 µM; for CC50: read-out: CC50 nM HEK293
Summary of the method: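 HEK293 cells (passages 7–12, grown in DMEM with 10% FBS and penicillin/streptomycin at 37 °C, 5% CO₂) were trypsinized and seeded at 10^4 cells/well. They were exposed to test compound or DMSO vehicle for 72 h. MTT (5 mg/mL reagent) was then added for 3 h, and the formazan was dissolved in DMSO. Absorbance was read at 570 nm and dose–response curves were fitted. Each condition was run in triplicate in 3 independent experiments.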

[7] = read-out: IC50 (nM) 3D7, Table 1, asynchronous culture, 72 h, 0.0019–2 µM, ± standard error of the mean
[8] = Plasmodium falciparum, 3D7, 72 h, read-out: IC50 (nM) 3D7, Table 1, asynchronous culture, 72 h, 0.0019–2 µM, ± standard error of the mean

O=C(/C=C/c1ccc(Cl)c(Cl)c1)NC1CCC(CN2CCC(c3c[nH]c4ccc(O)cc34)CC2)CC1 (stereo not drawn) [TCMDC-139494, Oc1ccc2[nH]cc(C3CCN(CC4CCC(CC4)NC(= O)\C = C\c4ccc(Cl)c(Cl)c4)CC3)c2c1]
IC50 (P. falciparum 3D7 [1]; [7]): 122 ± 21.1 nM | difference of IC50 between 3D7 and PfSR25− [2]: none of the compounds tested were significantly different between the two strains

CN1CCN(CCCCCNc2c3ccccc3nc3ccccc23)CC1.Cl [TCMDC-137541, Cl.CN1CCN(CCCCCNc2c3ccccc3nc3ccccc23)CC1]
IC50 (P. falciparum 3D7 [1]; [8]): 165 ± 74.7 nM | inhibition of parasite development, strain Dd2 (P. falciparum Dd2): ≤ 50%

Cc1ccc(NC(=O)Nc2ccc(Cl)c(C(F)(F)F)c2)cc1-c1ccc(C(=O)NCCN2CCOCC2)cc1 [TCMDC-133589, Cc1ccc(NC(= O)Nc2ccc(Cl)c(c2)C(F)(F)F)cc1-c1ccc(cc1)C(= O)NCCN1CCOCC1]
IC50 (P. falciparum 3D7 [1]; [7]): 1360 ± 198 nM | inhibition of parasite development, strain Dd2 (P. falciparum Dd2): ≤ 50%

COc1cccc(CCNc2nc(NCc3ccccc3)c3cc(OC)c(OC)cc3n2)c1 [TCMDC-135267, COc1cccc(CCNc2nc(NCc3ccccc3)c3cc(OC)c(OC)cc3n2)c1]
IC50 (P. falciparum 3D7 [1]; [8]): 389 ± 120 nM | effect on the increase in parasitaemia promoted by melatonin (P. falciparum 3D7 [3]): able to inhibit the increase in parasitaemia partially; also recorded: effective in preventing the proliferative effects of melatonin | effect on the increase in parasitaemia promoted by serotonin (P. falciparum 3D7 [3]): able to inhibit the increase in parasitaemia; also recorded: the most effective at inhibiting the proliferative effects of serotonin | classification on the serotonin/melatonin pathway in the parasite (P. falciparum 3D7 [3]): potential full antagonists of the pathway | ring phase parasites at the 36 h time point ([4]; 150 nM added 12 h after synchronization, % parasitaemia, n = 3): 0.44 ± 0.14% | parasitaemia at the 36 h time point ([4]; 150 nM added 12 h after synchronization, n = 3): 1.18 ± 0.42% | parasites developed into schizonts at the 24 h time point ([4]; added at 0 h, control 18%): less than 0.5% | effect on erythrocytic cycle progression ([4]; synchronized cultures, added at 0, 12 or 24 h): prevents the progression from trophozoite to mature schizonts, but does not affect the ability of mature schizonts to egress and invade RBCs | effect on parasitaemia compared with the control (P. falciparum 3D7 [5]): did not significantly affect parasitaemia compared with the control

O=C(/C=C/c1ccc(Cl)c(Cl)c1)N1CCC(CN2CCC(c3c[nH]c4cc(C(F)(F)F)ccc34)CC2)CC1 [TCMDC-139860, FC(F)(F)c1ccc2c(c[nH]c2c1)C1CCN(CC2CCN(CC2)C(= O)\C = C\c2ccc(Cl)c(Cl)c2)CC1]
IC50 (P. falciparum 3D7 [1]; [7]): 65.1 ± 11.6 nM | effect on the increase in parasitaemia promoted by melatonin (P. falciparum 3D7 [3]): able to inhibit the increase in parasitaemia partially | effect on the increase in parasitaemia promoted by serotonin (P. falciparum 3D7 [3]): partially inhibited the increase in parasitaemia promoted by serotonin | difference of IC50 between 3D7 and PfSR25− [2]: none of the compounds tested were significantly different between the two strains | inhibition of parasite development, strain Dd2 (P. falciparum Dd2): ≤ 50% | effect on parasitaemia compared with the control (P. falciparum 3D7 [5]): induced a significant increase in parasitaemia

CCCCN(CCCC)CC(O)c1cc(Cl)cc2c1-c1ccc(Cl)cc1/C2=C/c1ccc(Cl)cc1 (stereo not drawn) [lumefantrine]
susceptibility of PfSR25− [6]: increased susceptibility

Clc1ccc2c(N3CCN(CCCN4CCN(c5ccnc6cc(Cl)ccc56)CC4)CC3)ccnc2c1 [piperaquine]
susceptibility of PfSR25− [6]: increased susceptibility

CC(Cc1ccc(NC(=O)c2ccc(CNCCc3ccccc3)cc2)cc1)NCCc1cccc(Cl)c1.Cl (stereo not drawn) [TCMDC-139867, Cl.CC(Cc1ccc(NC(= O)c2ccc(CNCCc3ccccc3)cc2)cc1)NCCc1cccc(Cl)c1]
IC50 (P. falciparum 3D7 [1]; read-out: IC50 nM 3D7, Table 2): 57.4 nM | IC50 (P. falciparum 3D7 [1]; [7]): 57.4 ± 12.2 nM | difference of IC50 between 3D7 and PfSR25− [2]: none of the compounds tested were significantly different between the two strains | cytotoxic activity in HEK293 cells (HEK293 cells): exhibited cytotoxic activity in HEK293 cells | CC50 (HEK293 cells): 1280 nM

O=C1Nc2cccc3c2C1(CCCCN1CCC(c2cc4ccncc4[nH]2)CC1)CCC3 (stereo not drawn) [TCMDC-141151, O = C1Nc2cccc3CCCC1(CCCCN1CCC(CC1)c1cc4ccncc4[nH]1)c23]
IC50 (P. falciparum 3D7 [1]; [7]): 459 ± 33.8 nM | inhibition of parasite development, strain Dd2 (P. falciparum Dd2): ≤ 50%

COc1cc2nccc(Nc3ccc(Oc4ccccc4)cc3)c2cc1OC.Cl [TCMDC-131917, Cl.COc1cc2nccc(Nc3ccc(Oc4ccccc4)cc3)c2cc1OC]
IC50 (P. falciparum 3D7 [1]; [8]): 120 ± 19.4 nM | difference of IC50 between 3D7 and PfSR25− [2]: none of the compounds tested were significantly different between the two strains

Cn1cnc(CCNC(=O)c2cccc(-c3cccc(-c4nc5cc(C(F)(F)F)ccc5[nH]4)c3)c2)c1 [TCMDC-132496, Cn1cnc(CCNC(= O)c2cccc(c2)-c2cccc(c2)-c2nc3cc(ccc3[nH]2)C(F)(F)F)c1]
IC50 (P. falciparum 3D7 [1]; [7]): 1970 ± 116 nM | inhibition of parasite development, strain Dd2 (P. falciparum Dd2): ≤ 50%

CC[C@H](NC(=O)c1c(CN2CCC(N3CCCCC3)CC2)c(-c2ccccc2)nc2cc(O)ccc12)c1ccccc1 [TCMDC-140381, CC[C@H](NC(= O)c1c(CN2CCC(CC2)N2CCCCC2)c(nc2cc(O)ccc12)-c1ccccc1)c1ccccc1]
reduction of P. falciparum parasitaemia by 50% (P. falciparum 3D7 [1]; at the concentrations tested (0.0019–2 µM), 72 h): could not reduce P. falciparum parasitaemia by 50% | inhibition of parasite development, strain Dd2 (P. falciparum Dd2): ≤ 50%

Cc1[nH]c2c(C)cccc2c1C1CCN(CCC2CCN(C(=O)/C=C/c3ccc(Cl)c(Cl)c3)CC2)CC1 [TCMDC-139803, Cc1[nH]c2c(C)cccc2c1C1CCN(CCC2CCN(CC2)C(= O)\C = C\c2ccc(Cl)c(Cl)c2)CC1]
IC50 (P. falciparum 3D7 [1]; [7]): 91.9 ± 18.1 nM | effect on the increase in parasitaemia promoted by melatonin (P. falciparum 3D7 [3]): able to inhibit the increase in parasitaemia partially | effect on the increase in parasitaemia promoted by serotonin (P. falciparum 3D7 [3]): partially inhibited the increase in parasitaemia promoted by serotonin | difference of IC50 between 3D7 and PfSR25− [2]: none of the compounds tested were significantly different between the two strains | effect on parasitaemia compared with the control (P. falciparum 3D7 [5]): induced a significant increase in parasitaemia

O=C(/C=C/c1ccc(Cl)c(Cl)c1)N1CCC(CN2CCC(c3c[nH]c4ccc(O)cc34)CC2)CC1 [TCMDC-139786, Oc1ccc2[nH]cc(C3CCN(CC4CCN(CC4)C(= O)\C = C\c4ccc(Cl)c(Cl)c4)CC3)c2c1]
IC50 (P. falciparum 3D7 [1]; [7]): 138 ± 23.9 nM | effect on the increase in parasitaemia promoted by melatonin (P. falciparum 3D7 [3]): could inhibit the increase in parasitaemia promoted by melatonin thoroughly | effect on the increase in parasitaemia promoted by serotonin (P. falciparum 3D7 [3]): partially inhibited the increase in parasitaemia promoted by serotonin | classification on the serotonin/melatonin pathway in the parasite (P. falciparum 3D7 [3]): potential partial agonists of this pathway in the parasite | effect on parasitaemia compared with the control (P. falciparum 3D7 [5]): induced a significant increase in parasitaemia

O=C(/C=C/c1c(Cl)cccc1Cl)NC1CCC(CN2CCC(c3c[nH]c4ccccc34)CC2)CC1 (stereo not drawn) [TCMDC-139856, Clc1cccc(Cl)c1\C = C\C(= O)NC1CCC(CN2CCC(CC2)c2c[nH]c3ccccc23)CC1]
IC50 (P. falciparum 3D7 [1]; [7]): 274 ± 31.9 nM | inhibition of parasite development, strain Dd2 (P. falciparum Dd2): ≤ 50%

Cc1[nH]c2ccc(O)cc2c1C1CCN(CC2CCN(C(=O)/C=C/c3ccc(Cl)c(Cl)c3)CC2)CC1 [TCMDC-140219, Cc1[nH]c2ccc(O)cc2c1C1CCN(CC2CCN(CC2)C(= O)\C = C\c2ccc(Cl)c(Cl)c2)CC1]
IC50 (P. falciparum 3D7 [1]; [7]): 101 ± 22.9 nM | effect on the increase in parasitaemia promoted by melatonin (P. falciparum 3D7 [3]): able to inhibit the increase in parasitaemia partially | effect on the increase in parasitaemia promoted by serotonin (P. falciparum 3D7 [3]): able to inhibit the increase in parasitaemia | classification on the serotonin/melatonin pathway in the parasite (P. falciparum 3D7 [3]): potential full antagonists of the pathway | effect on parasitaemia compared with the control (P. falciparum 3D7 [5]): did not significantly affect parasitaemia compared with the control

CCOc1cc(CC)ccc1C1CCN(CCCCNC(=O)c2ccc(NC(=O)c3ccc(Cl)cc3)cc2)CC1.Cl [TCMDC-138317, Cl.CCOc1cc(CC)ccc1C1CCN(CCCCNC(= O)c2ccc(NC(= O)c3ccc(Cl)cc3)cc2)CC1]
IC50 (P. falciparum 3D7 [1]; read-out: IC50 nM 3D7, Table 2): 80.8 nM | IC50 (P. falciparum 3D7 [1]; [7]): 80.8 ± 25.9 nM | cytotoxic activity in HEK293 cells (HEK293 cells): exhibited cytotoxic activity in HEK293 cells; also recorded: toxic to mammalian HEK293 cells | CC50 (HEK293 cells): 16.6 nM
